Screens deposited in PubChem by The Scripps Research Institute Molecular Screening Center.
Hits are enriched below; roughly 1% of the tested compounds scored in any of these assays.
LYPLA1 counter: LYPLA1 (human) inhibition in PME1 counter-screen. recombinant LYPLA1, FP-Rh probe fluorescence polarization. inhibition, % at 5.9 µM. 0.16% of 320,000 active;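 active = inhibition above the mean of all tested compounds plus 3 SD, set per campaign, cut at about 14% in these data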;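 note: inhibitors block serine hydrolase probe labeling of LYPLA1 so polarization falls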
PME-1 inh: blocks human protein phosphatase methylesterase 1; recombinant PME-1, FP-Rh probe fluorescence polarization; inhibition, % at 5.9 µM; 0.53% of 320,000 active;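 active = inhibition above the campaign mean of all compounds plus 3 SD, cut at about 26% in these data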;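 note: competitive labeling of PME-1 active site by serine hydrolase directed probe; inhibitors block probe labeling so polarization falls and inhibition rises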
Target sequence (Q9Y570 whole entry, looked up): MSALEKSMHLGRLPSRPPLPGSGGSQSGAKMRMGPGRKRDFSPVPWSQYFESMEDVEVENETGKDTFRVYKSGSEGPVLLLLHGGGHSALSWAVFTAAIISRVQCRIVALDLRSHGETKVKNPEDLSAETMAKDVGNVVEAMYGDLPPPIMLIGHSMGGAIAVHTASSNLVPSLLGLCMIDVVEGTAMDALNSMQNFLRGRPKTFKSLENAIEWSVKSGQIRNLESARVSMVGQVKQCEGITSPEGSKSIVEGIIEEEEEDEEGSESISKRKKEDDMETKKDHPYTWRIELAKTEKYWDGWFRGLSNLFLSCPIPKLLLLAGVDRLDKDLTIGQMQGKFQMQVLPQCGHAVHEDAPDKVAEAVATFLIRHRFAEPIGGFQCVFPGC
proCasp3 act: procaspase-3 (human) activation; recombinant procaspase-3 D3A, Ac-DEVD-pNA absorbance 405 nm; activation, % at 8.5 µM; 0.11% of 330,000 active;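 active = activation above the mean of all tested compounds plus 3 SD, cut at about 21% in these data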
Target sequence (P42574 whole entry D9A/D28A/D175A): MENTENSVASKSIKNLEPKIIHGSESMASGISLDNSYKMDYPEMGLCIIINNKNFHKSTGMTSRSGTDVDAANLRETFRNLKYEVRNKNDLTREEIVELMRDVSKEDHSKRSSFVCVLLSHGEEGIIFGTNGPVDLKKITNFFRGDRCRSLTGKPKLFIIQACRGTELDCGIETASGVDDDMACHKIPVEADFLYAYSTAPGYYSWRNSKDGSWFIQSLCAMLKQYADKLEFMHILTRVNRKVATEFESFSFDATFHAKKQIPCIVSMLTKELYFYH
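material = Procaspase-3 D3A mutant | probe or stimulus = Ac-DEVD-pNA | compound = single dose, 8.5 µM nominal compound, 0.8% DMSO | timing = 1 h preincubation, 2 h reaction | measured by = 405 nm absorbance of p-nitroaniline, reads at 0 and 120 min | benchmarks = DMSO-only low control, 5 µM PC-3 D3A high control | repeats = singlicate, each compound tested once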
LYPLA2 counter: counter-screen for PME1 inhibitors: inhibitors of human LYPLA2; inhibition, % at 5.9 µM; AID 2177; O95372; recombinant LYPLA2, FP-Rh probe fluorescence polarization; 0.38% of 320,000 active;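 active = inhibition above the screen-wide mean plus 3 SD, limit set per campaign, cut at about 26% in these data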
Fam108B counter: Fam108B inhibition, counter-screen for RBBP9 inhibitors; AID 1947; inhibition, % at 9.51 µM; recombinant Fam108B, FP-Rh probe fluorescence polarization; 0.33% of 300,000 active;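 active = inhibition above the screen mean inhibition plus 3 SD, computed separately per campaign, cut at about 18% in these data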;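 note: inhibitors lower polarization as less probe binds the enzyme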
procasp7 counter: counter-screen: procaspase-7 (human) activation; AID 463210; activation, % at 8.5 µM; 0.093% of 330,000 active; recombinant procaspase-7, Ac-DEVD-pNA absorbance 405 nm; D23A/D198A/D206A triple mutant, cannot self-cleave; scale: DMSO 0, 5 µM enzyme 100;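 active = percent activation above the screen-wide mean plus 3 SD, cut at about 25% in these data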
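Assay system: Uncleavable procaspase-7 mutant enzyme | Input: 2 µM procaspase-7 mutant as dispensed | Timing: 1 h compound preincubation, 2 h substrate cleavage, 25 °C | Repeats: One well per compound | Control set: DMSO wells as 0%, DMSO with 5 µM added PC-7 as 100% | Technique: Epi-absorbance of released pNA at 405 nm, two timepoints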
Fam108b inh conf: Fam108b (mouse) hydrolase inhibition, confirmation assay; shares compounds with Fam108B counter; recombinant Fam108b, FP-Rh probe fluorescence polarization; inhibition, % at 9.51 µM; 44% of 930 active; AID 1978;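 active = inhibition above a limit from the primary screen, the mean over all compounds plus 3 SD, cut at about 19% in these data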;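 note: inhibitors free the probe so polarization falls as inhibition rises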
Fam108b inh: mouse ABHD17B inhibition | shares compounds with Fam108B counter | recombinant Fam108b, gel-based ABPP, fluorophosphonate probe | inhibition, % at 20 µM | 44% of 260 active; in the data active = inhibition above about 40%
Large screens that a line does not name were inactive (follow-up assays come after a bar, where shown).

C/C=C(\C)C(=O)NCCN1C2=NC[C@H](C(C)C)N2C[C@H]1Cc1ccc(O)cc1	none
CCCSc1sc(C(=O)OC)c(-c2cccs2)c1C#N	none
O=C(CCCOc1ccc(Cl)cc1Cl)NN1CCOCC1	none
O=C(COc1ncnc2cc(Cl)ccc12)c1ccccc1	none
Nc1c(C(=O)NC2CC2)sc2nc3c(c(-c4ccco4)c12)CC/C3=C/c1ccco1	Fam108B counter 33 | Fam108b inh conf inactive
O=c1cc(-c2ccc(O)c(-c3c(O)cc(O)c4c(=O)cc(-c5ccc(O)cc5)oc34)c2)oc2cc(O)cc(O)c12	Fam108B counter 44 | Fam108b inh conf 41 | Fam108b inh 75
CC(C)[C@H](NC(=O)C1CC(=O)N(c2ccc3c(c2)OCO3)C1)C(=O)NC1CCCC1 (stereo not given in full)	none
O=C(CN1CCN(c2ccc(Cl)cc2)CC1)NCc1ccccc1	none
COc1cc2c(cc1NC(=S)Nc1cccc(C(F)(F)F)c1)oc1ccccc12	Fam108B counter 24 | Fam108b inh conf 45 | Fam108b inh 85
CN(C)S(=O)(=O)c1ccc(Cl)c(NC(=O)CN2C(=O)NC3(CCc4ccccc43)C2=O)c1 (stereo not given)	none (no result: Fam108B counter)
O=C(Nc1ccc(Br)cc1Br)C1CC(=O)N(Cc2ccccc2)C1 (stereo not given)	none
N#CC/C(N)=N/Nc1nc2ccccc2nc1Cc1ccccc1	PME-1 inh 33, Fam108B counter 46 | Fam108b inh conf 24
C[C@H]1c2cccc(O)c2C(O)=C2C(=O)C3(O)C(O)=C(C(N)=O)C(=O)[C@@H](N(C)C)[C@@H]3[C@@H](O)[C@@H]21 (stereo not given in full)	none
CC(=O)Nc1cccc2c1C(=O)N(c1ccccc1OC(C)=O)C2=O	none
COc1cc(NC(=O)C2CCN(S(=O)(=O)c3ccc4[nH]c(=O)oc4c3)CC2)cc(OC)c1	none
CCOC(=O)c1c(C)[nH]c(C2=NNC(=Nc3cccc(Cl)c3)SC2)c1C	PME-1 inh 34, Fam108B counter 22 | Fam108b inh conf inactive
COc1cc([N+](=O)[O-])ccc1NC(=O)Nc1ccc2c(c1)OCCO2	Fam108B counter 19 | Fam108b inh conf inactive
Nc1[nH]n(-c2ccccc2)c(=O)c1N=Nc1ccc2ncsc2c1	PME-1 inh 36, Fam108B counter 20 | Fam108b inh conf inactive
Oc1ccc(N=Nc2ccccc2-c2nn[nH]n2)c(O)c1	Fam108B counter 40 | Fam108b inh conf 41 | Fam108b inh inactive
O=C1C2=C(Nc3ccccc3SC2c2ccco2)c2ccccc21 (stereo not given)	PME-1 inh 29, Fam108B counter 31 | Fam108b inh conf inactive
Cc1[nH]n(-c2ccccc2)c(=O)c1N=Nc1c(O)cc(S(=O)(=O)N(C)C)c2ccccc12	PME-1 inh 54, Fam108B counter 75 | Fam108b inh conf 89 | Fam108b inh inactive
Cn1ccnc1SCC(=O)Nc1ccc2c(c1)OCO2	none
O=C1C(Nc2ccccc2)=C/C(=N/S(=O)(=O)c2cccs2)c2ccccc21	PME-1 inh 32, Fam108B counter 36 | Fam108b inh conf 57
CCc1noc(C)c1C(=O)OCC(=O)N(C)c1c(N)n(Cc2ccccc2)c(=O)[nH]c1=O	none
O=[N+]([O-])c1ccc(O)c(/C=N\N=C2c3ccccc3-c3ccccc32)c1	Fam108B counter 21 | Fam108b inh conf inactive
NC(N)=Nc1nc(-c2ccccc2)c2cc(F)ccc2n1	none
COc1cc2c(cc1NC(=S)Nc1cccc3ccccc13)oc1ccccc12	none
COc1cc2c(cc1NC(=O)Nc1ccccc1)oc1ccccc12	PME-1 inh 31, Fam108B counter 33 | Fam108b inh conf 43 | Fam108b inh 90
CC/C(=N\Nc1ccnc2cc(Cl)ccc12)c1ccc(O)cc1	none
O=C(N/N=C/c1ccc([N+](=O)[O-])cc1)c1ccc(COc2ccccc2-c2ccccc2)cc1	Fam108B counter 26 | Fam108b inh conf inactive
COc1ccc(NC(=S)NNc2ccc([N+](=O)[O-])cc2S(=O)(=O)Nc2ccc(C)cc2C)cc1	Fam108B counter 32 | Fam108b inh conf inactive
CN(C)C(=O)CSc1ccccc1C(=O)OCC(=O)NC1CC1	none (no result: Fam108B counter)
O=C1c2c(O)cccc2Cc2cccc(O)c21	PME-1 inh 37, Fam108B counter 22 | Fam108b inh conf 43
COc1ccc(CNC(=O)C2(CC3CC(c4ccccc4)=NO3)CCNCC2)cc1 (stereo not given)	none
O=[N+]([O-])c1cccc(-c2csc(NN=Cc3cccc(O)c3)n2)c1	none (no result: LYPLA1 counter, PME-1 inh, proCasp3 act, LYPLA2 counter, Fam108B counter, procasp7 counter) | Fam108b inh inactive
O=C(Nc1ccccc1F)Nc1cccc2ccc(O)cc12	PME-1 inh 34, Fam108B counter 18 | Fam108b inh conf inactive
O=C(Nc1ccc2c(c1)CCC2)C1CCN(c2c3c(nc4ncnn24)CCC3)CC1	none
COc1ccc(Nc2sc(C(=O)Nc3cccc(Cl)c3)c(N)c2C(=O)Nc2ccccc2OC)cc1	PME-1 inh 30, Fam108B counter 51 | Fam108b inh conf inactive
COc1ccccc1C(=O)NC1CCN(C(=S)NCCc2ccccc2)CC1	none
CC(=O)N1CCCC(N2CCN(c3cccc(C(F)(F)F)c3)CC2)C1 (stereo not given)	none
O=C(c1ccc(-c2ccccc2)cc1)N1CCN(c2ccccc2)CC1	none
Oc1ccc(C=NNc2ccnc3cc(Cl)ccc23)cc1O	none (no result: LYPLA1 counter, PME-1 inh, proCasp3 act, LYPLA2 counter, Fam108B counter, procasp7 counter) | Fam108b inh 85
CCC(C)NC(=O)CSc1nnc(-c2cc(OC)c(OC)c(OC)c2)c(-c2cc(OC)c(OC)c(OC)c2)n1 (stereo not given)	none
Clc1ccccc1C(c1ccccc1)(c1ccccc1)n1ccnc1	Fam108B counter 32 | Fam108b inh conf 46 | Fam108b inh 45
Cc1ccc(NS(=O)(=O)c2cc([N+](=O)[O-])ccc2NNC(=S)Nc2cc(C)ccc2C)c(C)c1	Fam108B counter 27 | Fam108b inh conf inactive
COc1ccccc1CNC(=O)COC(=O)/C=C/c1ccc2ccccc2n1	none (no result: LYPLA1 counter, PME-1 inh, LYPLA2 counter, Fam108B counter)
NC(=O)c1ccc([N+](=O)[O-])cc1SCc1ccccc1	none
Cc1nc(SCC(=O)NCCN2C(=O)CSC2=O)nc(C)c1C	none (no result: LYPLA1 counter, PME-1 inh, LYPLA2 counter, Fam108B counter)
COc1ccc(NC(=O)Nc2cccc([N+](=O)[O-])c2)cc1Cl	PME-1 inh 42, Fam108B counter 32 | Fam108b inh conf 97 | Fam108b inh inactive
O=C1C(=O)N(CCS(=O)(=O)c2ccccc2)c2ccc(F)cc21	none
CCC(=O)NC(c1ccccc1Cl)c1c(O)ccc2ccccc12 (stereo not given)	PME-1 inh 47, Fam108B counter 18 | Fam108b inh conf inactive
Nc1c(C(=O)CSc2nnc(Cc3ccccc3)o2)c(=O)[nH]c(=O)n1C1CC1	none (no result: Fam108B counter)
